Results taken from ChEMBL document CHEMBL5154715, “Phenolic Lipids Derived from Cashew Nut Shell Liquid to Treat Metabolic Diseases” (J Med Chem, 2022).
The source made the active and inactive calls. The rule behind the calls is not given here.

How the values were obtained:
[1] = target: T1, Peroxisome proliferator-activated receptor alpha (Homo sapiens) (UniProt Q07869); test: Agonist activity at human PPARalpha transfected in HEK293 cells assessed as relative luciferase unit at 50 uM measured after 16 hrs by luciferase reporter gene assay; assay type: cell-based; conditions: filed as agonist
T1 sequence (whole entry): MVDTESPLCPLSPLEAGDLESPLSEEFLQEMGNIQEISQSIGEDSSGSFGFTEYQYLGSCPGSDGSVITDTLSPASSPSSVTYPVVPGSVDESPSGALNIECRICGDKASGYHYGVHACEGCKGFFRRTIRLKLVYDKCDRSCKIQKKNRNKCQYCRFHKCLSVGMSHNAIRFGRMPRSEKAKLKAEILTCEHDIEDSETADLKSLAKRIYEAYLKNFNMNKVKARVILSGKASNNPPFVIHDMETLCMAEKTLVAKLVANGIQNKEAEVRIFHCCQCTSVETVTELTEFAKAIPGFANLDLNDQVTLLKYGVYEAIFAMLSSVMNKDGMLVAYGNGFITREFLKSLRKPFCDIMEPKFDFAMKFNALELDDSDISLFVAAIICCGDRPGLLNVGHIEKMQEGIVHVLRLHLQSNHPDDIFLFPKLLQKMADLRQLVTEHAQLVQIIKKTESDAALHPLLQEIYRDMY
How it was run: (§1)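 GAL4-hPPAR (α or γ) plus UAS-luciferase and β-galactosidase transiently co-transfected into HEK293 cells, then treated with 50 μM compound for 16 h. RLU = luciferase/β-galactosidase × time, vehicle (DMSO) set to 1. Mean ± SD, N = 3; one-way ANOVA with Holm–Šidák vs vehicle.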

[2] = target: T2, Peroxisome proliferator-activated receptor gamma (Homo sapiens) (UniProt P37231); test: Agonist activity at human PPARgamma transfected in HEK293 cells assessed as relative luciferase unit at 50 uM measured after 16 hrs by luciferase reporter gene assay; assay type: cell-based; conditions: filed as agonist; how it was run: as §1
T2 sequence (whole entry): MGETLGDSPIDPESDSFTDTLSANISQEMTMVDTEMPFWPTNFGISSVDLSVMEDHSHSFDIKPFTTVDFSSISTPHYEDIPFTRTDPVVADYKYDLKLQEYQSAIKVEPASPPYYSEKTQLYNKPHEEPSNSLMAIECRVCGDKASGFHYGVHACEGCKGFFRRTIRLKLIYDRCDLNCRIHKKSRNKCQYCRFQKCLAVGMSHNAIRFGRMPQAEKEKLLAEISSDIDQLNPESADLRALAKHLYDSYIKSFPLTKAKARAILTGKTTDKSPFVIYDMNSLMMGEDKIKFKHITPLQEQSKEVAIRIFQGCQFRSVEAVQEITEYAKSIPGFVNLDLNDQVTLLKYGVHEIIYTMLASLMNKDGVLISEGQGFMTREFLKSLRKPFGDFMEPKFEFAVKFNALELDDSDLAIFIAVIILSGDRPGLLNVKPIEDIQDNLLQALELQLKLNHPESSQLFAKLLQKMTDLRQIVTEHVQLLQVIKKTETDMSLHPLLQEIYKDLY

[3] = target: T3, Peroxisome proliferator-activated receptor alpha (Mus musculus) (UniProt P23204); test: Agonist activity at human PPARalpha in mouse hepatocytes assessed as induction of fabp1 mRNA expression at 50 uM incubated for 16 hrs by quantitative real-time PCR analysis; assay type: cell-based; conditions: Hepatocyte, filed as agonist
T3 sequence (whole entry): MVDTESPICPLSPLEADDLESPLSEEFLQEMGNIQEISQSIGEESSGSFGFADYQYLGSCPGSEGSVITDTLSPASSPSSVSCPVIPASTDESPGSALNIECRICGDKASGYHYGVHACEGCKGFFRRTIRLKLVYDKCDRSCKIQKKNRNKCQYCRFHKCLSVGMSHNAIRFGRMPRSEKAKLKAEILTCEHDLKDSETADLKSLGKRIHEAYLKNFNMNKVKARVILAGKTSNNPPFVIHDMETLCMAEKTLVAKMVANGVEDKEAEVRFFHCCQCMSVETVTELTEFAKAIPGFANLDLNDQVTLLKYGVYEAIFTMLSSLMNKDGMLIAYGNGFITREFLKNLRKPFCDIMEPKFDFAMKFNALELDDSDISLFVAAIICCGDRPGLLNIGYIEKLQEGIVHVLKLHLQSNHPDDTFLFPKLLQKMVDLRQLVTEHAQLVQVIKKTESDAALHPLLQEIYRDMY
How it was run: (§2)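 Collagenase-perfused mouse primary hepatocytes from WT mice, plated 2 h in attachment medium, overnight in M199 with 5% charcoal-stripped FBS and 1 nM insulin. Treated next day in serum-free M199 with 50 μM compound for 16 h. RNA qPCR (SYBR Green), comparative Ct method.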

[4] = target: T4, Peroxisome proliferator-activated receptor gamma (Homo sapiens, UniProt P37231); test: Agonist activity at human PPARgamma expressed in HEK293 cells by luciferase/beta-galactosidase reporter gene assay; assay type: cell-based
T4 sequence (P37231 whole entry): T2 sequence (whole entry)
How it was run: (§3)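 HEK293 cells in charcoal-stripped FBS, calcium phosphate co-transfected with GAL4-hPPAR LBD fusion, UAS-luciferase and β-galactosidase. Ligand added 6–8 h post transfection, full dose–response, harvested 14–16 h later. Luciferase normalized to β-galactosidase.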

[5] = target: T3, Peroxisome proliferator-activated receptor alpha (Mus musculus); test: Agonist activity at human PPARalpha in mouse hepatocytes assessed as induction of Pdk4 mRNA expression at 50 uM incubated for 16 hrs by quantitative real-time PCR analysis; assay type: cell-based; conditions: Hepatocyte, filed as agonist; how it was run: as §2
Hepatocyte = test: Cytotoxicity against mouse primary hepatocytes at 25 uM by MTT assay; assay type: toxicity, cell-based; conditions: 264 h, time 11 day
[6] = target: T5, Peroxisome proliferator-activated receptor delta (Homo sapiens) (UniProt Q03181); conditions: HEK293, filed as agonist
T5 sequence (whole entry): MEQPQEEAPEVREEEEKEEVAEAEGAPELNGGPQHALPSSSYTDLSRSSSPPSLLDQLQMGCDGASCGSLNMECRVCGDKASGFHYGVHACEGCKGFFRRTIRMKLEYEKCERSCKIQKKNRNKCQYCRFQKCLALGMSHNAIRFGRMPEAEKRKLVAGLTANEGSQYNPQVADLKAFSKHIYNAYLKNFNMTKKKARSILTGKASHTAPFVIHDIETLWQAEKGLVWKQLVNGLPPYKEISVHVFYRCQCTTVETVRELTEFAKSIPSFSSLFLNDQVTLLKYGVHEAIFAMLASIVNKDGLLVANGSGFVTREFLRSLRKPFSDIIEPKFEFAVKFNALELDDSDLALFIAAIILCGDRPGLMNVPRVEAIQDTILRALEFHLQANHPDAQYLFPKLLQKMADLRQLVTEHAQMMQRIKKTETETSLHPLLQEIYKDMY

HEK293 = test: Cytotoxicity against HEK293 cells at 25 uM by MTT assay; assay type: toxicity, cell-based; conditions: human, hek293, 264 h, time 11 day
How it was run: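 MTT assay in HEK293 cells with compounds dosed at 25 μM.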

[7] = target: T1, Peroxisome proliferator-activated receptor alpha (Homo sapiens); test: Agonist activity at human PPARalpha expressed in HEK293 cells assessed as maximal activity by luciferase/beta-galactosidase reporter gene assay relative to GW7647; assay type: cell-based; how it was run: as §3
[8] = target: T2, Peroxisome proliferator-activated receptor gamma (Homo sapiens); test: Agonist activity at human PPARgamma expressed in HEK293 cells assessed as maximal activity by luciferase/beta-galactosidase reporter gene assay relative to rosiglitazone; assay type: cell-based; conditions: filed as agonist; how it was run: as §3
[9] = target: T3, Peroxisome proliferator-activated receptor alpha (Mus musculus); test: Agonist activity at human PPARalpha in mouse hepatocytes assessed as induction of Fgf21 mRNA expression at 50 uM incubated for 16 hrs by quantitative real-time PCR analysis; assay type: cell-based; conditions: Hepatocyte, filed as agonist; how it was run: as §2
[10] = target: T6, Peroxisome proliferator-activated receptor alpha (Homo sapiens, UniProt Q07869); test: Agonist activity at human PPARalpha expressed in HEK293 cells by luciferase/beta-galactosidase reporter gene assay; assay type: cell-based; how it was run: as §3
T6 sequence (Q07869 whole entry): T1 sequence (whole entry)

SMILES: CCCCCCCCCCCCCCCc1cccc(OCC(=O)O)c1
- Activity [1]: Active
- Activity [2]: Active
- Activity [3]: Active
- EC50 [4]: 3.7 µM
- Activity [5]: Active
- Activity (Hepatocyte): Non-Toxic
- EC50 [6]: 10 µM
- Activity (HEK293): Toxic
- Emax [7]: 30%
- Emax [8]: > 90%
- Activity [9]: Active
- EC50 [10]: 1.1 µM
